Source: article PMC6039207 (Clinical and Translational Science, 2018)
Marks after values point to notes of the source that are not given here.

Experiments:
WBC FAAH = settings: 4 mg once-daily dose more than sufficient; cited from earlier work
[1] = patients with osteoarthritis; cited from earlier work
FAAH [2] = settings: cited from earlier work
[3] = JNJ-42165279 plasma and urine pharmacokinetics, MAD study; assay type: in vivo, human
Procedure, shortened: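 Plasma and urine samples were taken from healthy volunteers given oral test compound once daily for 10 days (10–100 mg cohorts). Plasma was assayed by validated LC/MS/MS, with profiles over 0–24 h on day 1 and 0–96 h on day 10. PK parameters came from noncompartmental analysis. Accumulation ratios compared day 10 with day 1.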

CSF FAA (AA, AEA, OEA) = experiment: FAA concentrations in CSF; assay type: in vivo, human; settings: for AEA concentration in cerebrospinal fluid / OEA concentration in cerebrospinal fluid / AA concentration in cerebrospinal fluid: young male volunteers, mean (SD)
Procedure, shortened: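 CSF sampled in the double-blind, placebo-controlled multiple-ascending-dose study in healthy volunteers. Oral test compound or placebo was given once daily for 10 days: 10, 25 or 75 mg in young men, 100 mg in young women, 100 mg in elderly subjects. AEA, OEA and arachidonic acid were measured predose and after 6–7 days of dosing. Values were expressed against predose or baseline.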

[4] = JNJ-42165279 concentration in CSF, MAD study; assay type: in vivo, human; settings: after 7 days
Procedure, shortened: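 Test compound in CSF was quantified by a validated LC/MS/MS method after 7 days of once-daily oral dosing in healthy volunteers: 10 mg young men, 25 mg young men, and 100 mg elderly (men only). Values were related to plasma concentrations at Cmax on day 10.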

behavioral evaluations = assay type: in vivo, human
FAAH [5] = molecular target: T1, FAAH (Homo sapiens, UniProt O00519); experiment: FAAH activity in leukocytes; assay type: in vivo
T1 sequence (O00519 1-579): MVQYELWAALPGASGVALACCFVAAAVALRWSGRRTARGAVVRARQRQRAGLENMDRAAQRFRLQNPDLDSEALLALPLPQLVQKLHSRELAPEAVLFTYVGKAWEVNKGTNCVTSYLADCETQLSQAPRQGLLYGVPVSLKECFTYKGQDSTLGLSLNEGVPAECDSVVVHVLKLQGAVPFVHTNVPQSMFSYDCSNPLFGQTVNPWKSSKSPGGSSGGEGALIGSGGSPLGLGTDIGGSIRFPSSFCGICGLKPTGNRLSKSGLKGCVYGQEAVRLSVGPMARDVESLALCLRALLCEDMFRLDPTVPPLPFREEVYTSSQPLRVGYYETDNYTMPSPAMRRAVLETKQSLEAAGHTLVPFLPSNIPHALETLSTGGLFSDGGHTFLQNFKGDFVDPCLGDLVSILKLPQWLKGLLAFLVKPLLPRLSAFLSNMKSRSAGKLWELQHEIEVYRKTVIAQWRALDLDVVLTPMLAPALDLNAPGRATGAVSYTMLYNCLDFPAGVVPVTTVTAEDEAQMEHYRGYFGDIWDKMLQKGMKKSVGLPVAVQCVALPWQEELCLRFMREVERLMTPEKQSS
Procedure, shortened: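 Leukocyte FAAH activity was assayed in healthy volunteers dosed orally once daily for 10 days (10–100 mg cohorts, placebo controls). It was expressed as percent of predose activity. Sampling ran 0–24 h postdose on day 1 and 0–96 h after the day-10 dose. In the PET study, leukocytes were also sampled at scan midpoint, about 4 h 45 min postdose.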

brain FAAH = molecular target: T2, brain FAAH (Homo sapiens, UniProt O00519); experiment: brain FAAH occupancy by PET with [11C]MK3168; assay type: in vivo
T2 sequence (O00519 1-579): T1 sequence (O00519 1-579)
Procedure, shortened: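 Healthy men were scanned by PET with [11C]MK3168 at baseline. In Part 2, scans followed single oral doses (2.5–100 mg range, adaptive; tracer injected 1 h postdose), with repeat doses at least 1 week apart. In Part 3, scans were 24 h after a single dose and 24 h after the last of 7 daily doses. Occupancy came from two-tissue compartment VT, baseline versus treatment.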

plasma protein binding = assay type: in vitro ADME; settings: humans, estimated
[6] = treatment-emergent adverse events and safety, MAD study; assay type: in vivo, human; settings: MAD and PET studies
Procedure, shortened: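 Safety covered treatment-emergent adverse events, physical examinations, laboratory tests, 12-lead ECG and vital signs. Subjects were healthy volunteers on 10 days of once-daily oral test compound (10–100 mg) or placebo, double-blind and randomized, six active and two placebo per cohort.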

[7] = system: plasma FAA (AEA, OEA, PEA); experiment: FAA concentrations in plasma; assay type: in vivo, human
Procedure, shortened: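 Plasma AEA, OEA and PEA were followed in healthy volunteers given oral test compound (10–100 mg) or placebo once daily for 10 days, six active and two placebo per cohort. Concentration–time profiles were taken on day 1 (0–24 h postdose) and day 10 (0–96 h postdose). Mean peak values were compared with mean peak placebo values.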

human FAAH = settings: cited from earlier work
[8] = [11C]MK3168 radiometabolite analysis and brain uptake; assay type: in vivo, human; settings: for standardized uptake value (SUV), gray matter regions / tracer uptake in gray matter regions: baseline
Procedure, shortened: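 In healthy men, the tracer was given as a slow IV bolus (356 ± 57MBq; molar activity 111 ± 67 GBq/μmol), synchronized with a 90-min list-mode PET/CT acquisition after low-dose CT for attenuation correction. Discrete arterial samples at each scan measured parent tracer and radiometabolites as the input function. Brain time-activity curves came from MRI-coregistered, template-based regions.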

[9] = single clinical doses, healthy volunteers; cited from earlier work
[10] = day 10 vs day 1, doses 10–100 mg, range across cohorts
[11] = Predose (baseline), 10 mg cohort
[12] = Predose (baseline), 25 mg cohort
[13] = Predose (baseline), 75 mg cohort
[14] = ∼24 h after stopping the 10 mg dosing

O=C(Nc1cccnn1)N1CCC(=Cc2cccc(Oc3ccc(C(F)(F)F)cn3)c2)CC1 [PF‐04457845]
inhibition of WBC FAAH (WBC FAAH): 97% | effect on pain perception [1]: no effect on pain perception

O=C(Nc1cnccc1Cl)N1CCN(Cc2ccc3c(c2)OC(F)(F)O3)CC1 [JNJ‐42165279]
affinity for human over rat FAAH (FAAH [2]): much higher affinity | estimated accumulation ratio for AUC [3, 10]: 144–337% | estimated accumulation ratio for Cmax [3, 10]: 98–156% | terminal half-life ([3]; in vivo): 8 to 14 h | Mean plasma half-life ([3]; range of cohort means, 10–100 mg QD): 8.14 to 14.1 h | increase of mean CSF AEA concentration relative to predose (CSF FAA (AA, AEA, OEA); 10 mg daily for 7 days): ~45 fold | increase of mean CSF OEA concentration relative to predose (CSF FAA (AA, AEA, OEA); 10 mg daily for 7 days): ~6.6 fold | increase of mean CSF AEA concentration relative to predose (CSF FAA (AA, AEA, OEA); 25 mg daily for 7 days): ~41 fold | increase of mean CSF OEA concentration relative to predose (CSF FAA (AA, AEA, OEA); 25 mg daily for 7 days): ~5.8 fold | increase of mean CSF AEA concentration relative to predose (CSF FAA (AA, AEA, OEA); 75 mg daily for 7 days): ~77 fold | increase of mean CSF OEA concentration relative to predose (CSF FAA (AA, AEA, OEA); 75 mg daily for 7 days): ~7.4 fold | AEA concentration in cerebrospinal fluid (CSF FAA (AA, AEA, OEA); Day 7, 10 mg daily): 12.6 (4.86) | OEA concentration in cerebrospinal fluid (CSF FAA (AA, AEA, OEA); Day 7, 10 mg daily): 139 (42.0) | AA concentration in cerebrospinal fluid (CSF FAA (AA, AEA, OEA); Day 7, 25 mg daily, n=5): 1.44 (0.52) ^b | AEA concentration in cerebrospinal fluid (CSF FAA (AA, AEA, OEA); Day 7, 25 mg daily, n=5): 21.24 (7.39) ^b | OEA concentration in cerebrospinal fluid (CSF FAA (AA, AEA, OEA); Day 7, 25 mg daily, n=5): 116.81 (26.07) ^b | AA concentration in cerebrospinal fluid (CSF FAA (AA, AEA, OEA); Day 7, 75 mg daily, n=5): 1.81 (0.72) ^b | AEA concentration in cerebrospinal fluid (CSF FAA (AA, AEA, OEA); Day 7, 75 mg daily, n=5): 28.88 (9.52) ^b | OEA concentration in cerebrospinal fluid (CSF FAA (AA, AEA, OEA); Day 7, 75 mg daily, n=5): 150.24 (34.64) ^b | AEA concentration in cerebrospinal fluid (CSF FAA (AA, AEA, OEA); [11]): 0.28 (0.31) | OEA concentration in cerebrospinal fluid (CSF FAA (AA, AEA, OEA); [11]): 21.2 (5.33) | AA concentration in cerebrospinal fluid (CSF FAA (AA, AEA, OEA); [12]): 1.85 (0.52) | AEA concentration in cerebrospinal fluid (CSF FAA (AA, AEA, OEA); [12]): 0.52 (0.16) | OEA concentration in cerebrospinal fluid (CSF FAA (AA, AEA, OEA); [12]): 20.15 (10.19) | AA concentration in cerebrospinal fluid (CSF FAA (AA, AEA, OEA); [13]): 2.04 (0.86) | AEA concentration in cerebrospinal fluid (CSF FAA (AA, AEA, OEA); [13]): 0.38 (0.21) | OEA concentration in cerebrospinal fluid (CSF FAA (AA, AEA, OEA); [13]): 20.21 (8.25) | increase of AEA concentrations in CSF (CSF FAA (AA, AEA, OEA); after 7 days of dosing): 40–70 fold | Mean concentration of JNJ-42165279 in CSF ([4]; cohort A (25 mg)): 8.95 ng/mL | Mean concentration of JNJ-42165279 in CSF ([4]; cohort D, men only): 31.8 ng/mL | Mean concentration of JNJ-42165279 in CSF ([4]; cohort E (10 mg)): 2.67 ng/mL | CSF concentration relative to plasma values at Cmax on day 10 ([4]; slightly over): over 3% | quality of working memory (QWM) (behavioral evaluations; 100 mg, elderly volunteers, P ≤ 0.05, 4 h postdose days 1, 6, 10): significant negative treatment effect | ARCI-53 report (behavioral evaluations; 100 mg, women of nonchild-bearing potential): slight similarity to sedatives and dissimilarity to stimulants | treatment effect on tapping, tracking, and postural stability (behavioral evaluations; MAD study): No treatment effects were observed | ARCI-53: experiences similar to marijuana or hallucinogens (behavioral evaluations; all groups): no groups reported experiences similar to marijuana or hallucinogens | FAAH activity remaining in leukocytes, mean trough (FAAH [5]; relative to predose values, after a single dose, 10–100 mg dose range): 7.85–10.4% | FAAH activity recovered in leukocytes (FAAH [5]; [14]): ~50% | occupancy of brain FAAH (brain FAAH; 24 h after dosing with 10 mg): 80–85% | FAAH occupancy at trough (brain FAAH; after the first dose of 10 mg): > 80% | doses giving saturation of brain FAAH occupancy (brain FAAH; in vivo): ≥ 10 mg | brain FAAH occupancy (brain FAAH; single doses of 2.5 and 5 mg, at estimated Cmax): lesser, although appreciable, occupancy | brain FAAH occupancy (brain FAAH; single doses of 10, 25, and 50 mg, at estimated Cmax): 96–98% | brain FAAH occupancy (brain FAAH; [14]): ≥ 80% | unbound fraction (plasma protein binding): 6.4–7.5% | deaths, serious or severe TEAEs, discontinuations due to TEAEs [6]: No deaths, serious, or severe treatment emergent adverse event (TEAEs) or discontinuations due to TEAEs | vital signs, ECG parameters including QTc, physical examination [6]: no clinically significant treatment effects were observed | doses with maximal effect on plasma AEA turnover ([7]; in vivo): ≥ 75 mg | increase of plasma AEA levels ([7]; lowest dose tested in the MAD study (10 mg)): ≥ 10 fold | mean peak plasma AEA concentration versus mean peak placebo values ([7]; single doses 10–100 mg): 5.5–10 fold | mean peak plasma OEA and PEA concentrations versus mean peak placebo ([7]; single doses 10–100 mg): 4.3–5.6 fold

CN(C)C(=O)[C@H]1C[C@@H]1c1ccc(-c2ncn(C)c2Sc2ccc(Cl)cn2)cc1 [[^11C]MK3168]
IC50 (human FAAH): 1 ± 0.6 nM | standardized uptake value (SUV), gray matter regions ([8]; at 20 min): ~3.0 | tracer uptake in gray matter regions ([8]; at 20 min): ~15 kBq/cc | standardized uptake value (SUV), gray matter regions ([8]; at 90 min): ~2.0 | tracer uptake in gray matter regions ([8]; at 90 min): ~10 kBq/cc | parent tracer remaining in plasma ([8]; baseline scans, 10 min postinjection): 30–40% | elimination of tracer from plasma ([8]; baseline scans, 60 min p.i.): almost complete elimination

CCCCCCC(C)(C)c1cc(O)c2c(c1)OC(C)(C)C1CCC(=O)CC21 (stereo not shown) [nabilone]
effect on cognitive performance [9]: notable impairment on cognitive performance
